According to ChEMBL document CHEMBL1125023, “Flexible N-methyl-4-phenyl-1,2,3,6-tetrahydropyridine analogues: synthesis and monoamine oxidase catalyzed bioactivation” (J Med Chem, 1990):

How the values were obtained:
[1] = species on record: Rattus norvegicus; experiment: (§1) Kinetic constant (Km) determined in rat brain mitochondria; type: functional
In short: (§2)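 Mitochondria from rat brain were isolated by differential centrifugation with a Ficoll gradient, lysed in pH 7.4 phosphate buffer with sodium azide, and diluted to 400–800 μg protein/mL. Incubations at 37 °C for 30 min used seven substrate concentrations from 0.0125 to 1 mM, plus 2 and 4 mM for poor substrates. H2O2 was read with ABTS–horseradish peroxidase. Km and Vmax came from Lineweaver-Burk plots: three days, duplicates, mean of six ± SD.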

[2] = molecular target: T1, Monoamine oxidase (Rattus norvegicus, UniProt P19643+P21396); experiment: Kinetic constant (Vmax) determined in rat brain mitochondria.; in short: as §2
T1 sequence (P19643 whole entry): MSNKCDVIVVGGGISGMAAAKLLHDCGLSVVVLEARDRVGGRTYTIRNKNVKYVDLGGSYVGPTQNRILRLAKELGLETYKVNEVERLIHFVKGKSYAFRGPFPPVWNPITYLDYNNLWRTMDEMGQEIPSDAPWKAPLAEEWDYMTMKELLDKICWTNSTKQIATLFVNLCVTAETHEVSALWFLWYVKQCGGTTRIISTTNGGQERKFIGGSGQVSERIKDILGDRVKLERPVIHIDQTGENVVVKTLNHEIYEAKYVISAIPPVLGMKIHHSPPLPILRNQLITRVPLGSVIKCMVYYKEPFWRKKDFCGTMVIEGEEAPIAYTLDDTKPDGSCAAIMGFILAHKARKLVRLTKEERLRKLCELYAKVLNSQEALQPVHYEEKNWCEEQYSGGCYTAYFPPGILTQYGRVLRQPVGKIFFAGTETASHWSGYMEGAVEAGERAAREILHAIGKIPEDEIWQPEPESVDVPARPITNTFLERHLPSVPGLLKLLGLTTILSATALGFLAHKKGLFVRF
T1 sequence (P21396 whole entry): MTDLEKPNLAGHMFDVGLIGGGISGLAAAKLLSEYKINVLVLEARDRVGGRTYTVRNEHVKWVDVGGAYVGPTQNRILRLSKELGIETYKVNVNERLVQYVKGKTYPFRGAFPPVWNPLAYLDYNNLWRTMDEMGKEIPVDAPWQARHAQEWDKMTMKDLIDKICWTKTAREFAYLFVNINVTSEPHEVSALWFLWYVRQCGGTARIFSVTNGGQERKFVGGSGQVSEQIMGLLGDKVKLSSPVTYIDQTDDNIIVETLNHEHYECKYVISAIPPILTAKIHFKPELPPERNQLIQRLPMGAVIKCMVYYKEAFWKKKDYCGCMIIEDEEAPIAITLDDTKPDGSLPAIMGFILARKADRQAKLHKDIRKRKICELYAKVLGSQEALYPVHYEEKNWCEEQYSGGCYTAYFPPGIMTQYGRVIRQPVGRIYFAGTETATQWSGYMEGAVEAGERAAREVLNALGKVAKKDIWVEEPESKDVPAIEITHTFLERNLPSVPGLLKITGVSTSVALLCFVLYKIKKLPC

[3] = molecular target: T1, Monoamine oxidase; experiment: Ratio of Kinetic constants (Km vs. Vmax).; type: protein assay
[4] = species on record: Rattus norvegicus; experiment: Tested for pargyline-induced inhibition of MAO-catalyzed oxidation in rat brain mitochondria (Specific inhibitor = Pargyline hydrochloride at 2.5 uM) (Control = 31.40); type: functional
[5] = molecular target: T1, Monoamine oxidase; experiment: as §1; in short: as §2
[6] = species on record: Rattus norvegicus; experiment: Tested for pargyline-induced inhibition of MAO-catalyzed oxidation in rat brain mitochondria (Specific inhibitor = Pargyline hydrochloride at 2.5 uM) (Control = 18.87); type: functional
[7] = species on record: Rattus norvegicus; experiment: Tested for pargyline-induced inhibition of MAO-catalyzed oxidation in rat brain mitochondria (Specific inhibitor = Pargyline hydrochloride at 2.5 uM) (Control = 19.20); type: functional
[8] = system: Monoamine oxidase (Rattus norvegicus); experiment: Percent inhibition of MAO-catalyzed oxidation in rat brain mitochondria induced by pargyline
[9] = species on record: Rattus norvegicus; experiment: Tested for pargyline-induced inhibition of MAO-catalyzed oxidation in rat brain mitochondria (Specific inhibitor = Pargyline hydrochloride at 2.5 uM) (Control = 17.95); type: functional
[10] = species on record: Rattus norvegicus; experiment: Tested for pargyline-induced inhibition of MAO-catalyzed oxidation in rat brain mitochondria (Specific inhibitor = Pargyline hydrochloride at 2.5 uM) (Control = 30.65); type: functional
[11] = species on record: Rattus norvegicus; experiment: Tested for pargyline-induced inhibition of MAO-catalyzed oxidation in rat brain mitochondria (Specific inhibitor = Pargyline hydrochloride at 2.5 uM) (Control = 33.85); type: functional
[12] = species on record: Rattus norvegicus; experiment: Tested for pargyline-induced inhibition of MAO-catalyzed oxidation in rat brain mitochondria (Specific inhibitor = Pargyline hydrochloride at 2.5 uM) (Control = 28.60); type: functional
[13] = molecular target: T1, Monoamine oxidase; experiment: as §1; remark: listed apart in the source
In short: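 Rat brain mitochondria (Ficoll gradient, lysed in phosphate buffer pH 7.4 with azide) at 400–800 μg protein/mL. Incubated 30 min at 37 °C with substrate at 0.0125–1 mM, plus 2 and 4 mM for poor substrates. H2O2 read by ABTS–horseradish peroxidase against a standard curve. Km by Lineweaver-Burk; three separate days in duplicate, mean of six ± SD.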

[14] = molecular target: T1, Monoamine oxidase; experiment: Tested for pargyline-induced inhibition of MAO-catalyzed oxidation in rat brain mitochondria (Specific inhibitor = Pargyline hydrochloride at 2.5 uM) (Control = 16.58); type: functional

| Km [1] | Ratio [3] | Km [5] | Structure (SMILES) | Vmax [2] | other results |
| --- | --- | --- | --- | --- | --- |
| 44.4 µM | 9.36 | – | CN1CC=C(Cc2ccccc2)CC1 | 39800000 (nM of H202) min-1 (ug of protein)-1 | Inhibition ((nM of H202) min-1 (ug of protein)-1) [4]: 3.71 |
| 58.8 µM | 3.71 | – | Cc1ccccc1CC1=CCN(C)CC1 | 21933000 (nM of H202) min-1 (ug of protein)-1 | Inhibition ((nM of H202) min-1 (ug of protein)-1) [7]: 9.24 |
| – | 5.17 | 15.9 µM | Cc1ccc(CC2=CCN(C)CC2)cc1 | 8.1e+06 (nM of H202) min-1 (µg of protein)-1 | – |
| 119 µM | 3.74 | – | CN1CC=C(CCc2ccccc2)CC1 | 38533000 (nM of H202) min-1 (ug of protein)-1 | Inhibition [8]: 54%; Inhibition ((nM of H202) min-1 (ug of protein)-1) [9]: 8.22 |
| 77.1 µM | 6.95 | – | Cc1cccc(CC2=CCN(C)CC2)c1 | 45533000 (nM of H202) min-1 (ug of protein)-1 | Inhibition ((nM of H202) min-1 (ug of protein)-1) [10]: 9.49 |
| – | 2.38 | 36.1 µM | CN1CC=C(Cc2ccc(I)cc2)CC1 | 6290000 (nM of H202) min-1 (ug of protein)-1 | – |
| 76.5 µM | 5.03 | – | CN1CC=C(Cc2cccc3ccccc23)CC1 | 38233000 (nM of H202) min-1 (ug of protein)-1 | Inhibition [8]: 8%; Inhibition ((nM of H202) min-1 (ug of protein)-1) [12]: 26.4 |

Continued, molecule first:

| Structure (SMILES) | Km [1] | Ratio [3] | Km [5] | Vmax [2] | other results |
| --- | --- | --- | --- | --- | --- |
| COc1ccc(CC2=CCN(C)CC2)cc1 | – | 7.87 | 24.8 µM | 18000000 (nM of H202) min-1 (ug of protein)-1 | – |
| CN1CC=C(Cc2ccc(Cl)cc2)CC1 | 49.4 µM | 5.15 | – | 23900000 (nM of H202) min-1 (ug of protein)-1 | Inhibition ((nM of H202) min-1 (ug of protein)-1) [6]: 10.3 |
| CN1CC=C(/C=C/c2cccc(Br)c2)CC1 | – | 0.565 | 187 µM | 2690000 (nM of H202) min-1 (ug of protein)-1 | – |
| CN1CC=C(Cc2ccc(O)cc2)CC1 | – | 0.38 | 363 µM | 9850000 (nM of H202) min-1 (ug of protein)-1 | – |
| CC(C1=CCN(C)CC1)c1ccccc1 (stereo not given) | – | 1.26 | 70.2 µM | 4187000 (nM of H202) min-1 (ug of protein)-1 | – |
| CN1CC=C(Cc2cccs2)CC1 | 42.2 µM | 9.86 | – | 38133000 (nM of H202) min-1 (ug of protein)-1 | Inhibition [8]: 68%; Inhibition ((nM of H202) min-1 (ug of protein)-1) [11]: 10.9 |
| NCc1ccccc1 [BENZYLAMINE] | – | – | 169 µM | 33600000 (nM of H202) min-1 (ug of protein)-1 | – |
| CN1CC=C(CCc2cccc(Cl)c2)CC1 | – | 4.44 | 20.8 µM | 6477000 (nM of H202) min-1 (ug of protein)-1 | – |
| CN1CC=C(C(Oc2ccc(Br)cc2)c2ccccc2)CC1 (stereo not given) | – | 0.74 | 57.2 µM | 3137000 (nM of H202) min-1 (ug of protein)-1 | – |
| CN1CC=C(c2ccccc2)CC1 | – | – | – | 27033000 (nM of H202) min-1 (ug of protein)-1 | Km [13]: 134 µM; Inhibition [14]: 0 (nM of H202) min-1 (ug of protein)-1 |
